This excerpt belongs to a sample that is enriched for hits.
BB579 growth dn = growth inhibitors of yeast BB579 in restrictive medium, primary screen, yeast lifespan-shortening project, S. cerevisiae. OD615, 48 h. inhibition, % at 10 µM. 0.51% of 140,000 active;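 active means inhibition above a set limit, 3 SD over the mean compound inhibition, cut at about 44% in these data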
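Test system: S. cerevisiae DeaD strain BB579 yeast; Medium: restrictive CSMM-D medium; Compound: one dose, 10 µM compound with 0.25% DMSO; Incubation: 4 h cell preincubation, 48 h compound exposure, 30 °C humidified; Signal: OD at 615 nm; Benchmarks: amphotericin B at 10 µg/mL as positive control.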
Yeast lifespan up = compounds extending yeast replicative lifespan, primary screen, S. cerevisiae, OD615. S. cerevisiae growth with nicotinamide; deaD strain in restrictive glucose medium. inhibition of the nicotinamide effect, % at 10 µM. 0.68% of 130,000 active. AID 775, 2007;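 active means inhibition above a set limit, placed 3 SD over the median of all compounds, cut at about 26% in these data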;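 further: 0% = nicotinamide-treated wells and 100% = cells grown without nicotinamide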
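System: DeaD-strain S. cerevisiae / Buffer or medium: CSMM-D, restrictive glucose (dextrose) synthetic minimal medium / Probe or stimulus: nicotinamide, 1.5 mM, co-present with compound / Compound: one concentration, 10 µM, DMSO 0.25% / Incubation: 48 h compound exposure at 30 °C, humidified / Technique: optical density (absorbance) at 615 nm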
PostGolgi ctrl = growth inhibition of yeast control strain, primary screen, counter-screen for post-Golgi transport modulator project. inhibition, % at 10 µM. 5% of 98,000 active. AID 738, 2007. efflux-deficient yeast background strain, growth absorbance A615, 16 h
PostGolgi yeast = phenotypic screen on post-Golgi transport, primary screen | inhibition, % at 10 µM | post-Golgi transport phenotypic cell assay | 0.9% of 98,000 active;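 further: yeast cells grown in 1536-well plates; yeast grown about 18 h at 30C before absorbance read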
The depositor's hits bear a star. Unless noted, no stated cut-off is given here; in the data, active means inhibition above about 30%; inactive means the rest.

What do the screens show for `CN1C(=O)/C(=C2\SC(N)=NC2=O)c2ccccc21`?
BB579 growth dn: -33.9; Yeast lifespan up: -6.3; PostGolgi ctrl: 6.0; PostGolgi yeast: -2.7

What do the screens show for `Oc1ccc(/C=N/Nc2cc(N3CCCC3)nc(N3CCCC3)n2)cc1`?
BB579 growth dn: -74.9; Yeast lifespan up: -7.8; PostGolgi ctrl: 30.8*; PostGolgi yeast: 17.3

Results for Cc1ccc(C(=O)CC(=O)c2cc(Cl)ccc2O)cc1 ?
BB579 growth dn: -66.5; Yeast lifespan up: -12.1; PostGolgi ctrl: 33.2*; PostGolgi yeast: 4.4

How did CC(C)(C)c1ccc(-c2nc(-c3ccncc3)no2)cc1 do in these assays?
BB579 growth dn: 68.3*

What do the screens show for `CCOC(=O)c1c(N)sc2c(NC(C)=O)cccc12`?
BB579 growth dn: -15.3; Yeast lifespan up: -10.8; PostGolgi ctrl: -2.3; PostGolgi yeast: 0.3

What do the screens show for `O=C(Cc1cccc2ccccc12)N/N=C/c1ccc(Sc2nc3ccccc3s2)o1`?
BB579 growth dn: -77.6; Yeast lifespan up: -18.4; PostGolgi ctrl: 34.8*; PostGolgi yeast: 7.4

Results for CC(OC(=O)c1ccc2ccccc2n1)C(=O)Nc1ccc(N2CCOCC2)cc1 (centres undefined) ?
BB579 growth dn: -33.6; Yeast lifespan up: -0.7; PostGolgi ctrl: 31.3*; PostGolgi yeast: 3.5

What do the screens show for `Fc1ccccc1N1CCN(CCCNc2ccc3nncn3n2)CC1`?
BB579 growth dn: -15.3; Yeast lifespan up: 27.3*; PostGolgi ctrl: -4.0; PostGolgi yeast: -2.5

What do the screens show for `O=c1ccn(-c2cccc(C(F)(F)F)c2)nc1-c1ccn(-c2ccccc2F)n1`?
BB579 growth dn: -55.3; Yeast lifespan up: -12.3; PostGolgi ctrl: 22.0; PostGolgi yeast: 3.0

How did CN1CC(c2ccc(C#N)cc2)C2(COc3ccccc3C2=O)C12C(=O)Nc1ccccc12 (centres undefined) do in these assays?
BB579 growth dn: -58.1; Yeast lifespan up: 16.6; PostGolgi ctrl: 31.0*; PostGolgi yeast: 9.4

How did CCN(CC(=O)Nc1ccc2c(c1)OC(F)(F)O2)Cc1nc2ccccc2c(=O)[nH]1 do in these assays?
BB579 growth dn: -8.4; Yeast lifespan up: -6.0; PostGolgi ctrl: 9.0; PostGolgi yeast: -7.5

Results for CCCN(CC(=O)Nc1ccccc1C)C(=O)/C=C/c1cccs1 ?
BB579 growth dn: -53.2; Yeast lifespan up: 0.0

What do the screens show for `COc1ccc(S(=O)(=O)N2CCN(Cc3ccc4c(c3)OCO4)CC2)c2ccccc12`?
BB579 growth dn: -27.7; Yeast lifespan up: -16.0; PostGolgi ctrl: 34.9*; PostGolgi yeast: -7.5

What do the screens show for `O=C(NCc1ccccc1)c1ccc(OC2CSC2)cc1`?
BB579 growth dn: -22.3; Yeast lifespan up: -1.3; PostGolgi ctrl: 32.1*; PostGolgi yeast: -4.8

How did COc1ccc(/C=C/C(=O)OCC(=O)NCc2ccco2)cc1OC do in these assays?
BB579 growth dn: -4.7; Yeast lifespan up: 3.7

What do the screens show for `CCN(CC)N=Nc1[nH]nc2nc(C)cc(C)c12`?
BB579 growth dn: 78.5*; Yeast lifespan up: -25.3; PostGolgi ctrl: 12.7; PostGolgi yeast: -1.6

What do the screens show for `O=[N+]([O-])c1ccccc1-c1cc(-c2ccccc2O)n[nH]1`?
BB579 growth dn: -26.2; Yeast lifespan up: -7.3

Results for COc1ccc(C(=O)Nc2ccc(N3CCN(C(=O)C(C)C)CC3)cc2)cc1[N+](=O)[O-] ?
BB579 growth dn: -22.1; Yeast lifespan up: -1.7

What do the screens show for `CC(Oc1ccc(Cl)cc1)C(=O)NNC(=S)NC(=O)c1ccco1` (centres undefined)?
BB579 growth dn: -5.6; Yeast lifespan up: -13.4

What do the screens show for `Cn1c(=O)[nH]c(=O)c2c1nc(N1CCCC1)n2CCSc1nc2ccccc2[nH]1`?
BB579 growth dn: -22.6; Yeast lifespan up: -4.3; PostGolgi ctrl: 5.8; PostGolgi yeast: 1.9

How did Cc1cccc(N2CCN(CC(=O)Nc3nccs3)CC2)c1C do in these assays?
BB579 growth dn: -19.9; Yeast lifespan up: -26.4; PostGolgi ctrl: 1.1; PostGolgi yeast: 38.7*

Results for CC(C)[C@H](NC(=O)c1ccc(C(C)(C)C)cc1)C(=O)Nc1nnc(C2CC2)s1 ?
BB579 growth dn: -14.1; Yeast lifespan up: 0.3

How did CCc1ccc2c(CN3CCN(S(=O)(=O)c4ccc5c(c4)OCCO5)CC3)cc(=O)oc2c1 do in these assays?
BB579 growth dn: -80.7; Yeast lifespan up: -12.1; PostGolgi ctrl: 32.9*; PostGolgi yeast: 5.3

Results for COc1cc(C(=O)N2CCC(n3c(C)nc4cc(F)ccc43)CC2)cc(OC)c1OC ?
BB579 growth dn: -28.2

What do the screens show for `COc1ccc2nc(SCC(=O)Nc3ccc(S(=O)(=O)N4CCCC4)cc3)c(C#N)cc2c1`?
BB579 growth dn: -29.5; Yeast lifespan up: -3.6; PostGolgi ctrl: 32.8*; PostGolgi yeast: 12.3

How did C/C=C/Cn1c(SCCCc2ccccc2)nc2c1c(=O)[nH]c(=O)n2C do in these assays?
BB579 growth dn: -52.9; Yeast lifespan up: -7.6; PostGolgi ctrl: 41.3*; PostGolgi yeast: 4.9

How did COCCCn1c(SCc2nnc(-c3ccccc3)o2)nc2sc3c(c2c1=O)CCC3 do in these assays?
BB579 growth dn: -12.6; Yeast lifespan up: -11.4; PostGolgi ctrl: 99.6*; PostGolgi yeast: 63.1*

How did CCCn1c(C)cc(C(=O)COc2ncnc3sccc23)c1C do in these assays?
BB579 growth dn: 0.4; Yeast lifespan up: 48.8*; PostGolgi ctrl: -3.2; PostGolgi yeast: -6.5

Results for Fc1ccc(COc2ccc(Br)cc2CNCc2ccncc2)cc1 ?
BB579 growth dn: -62.0; Yeast lifespan up: -21.4; PostGolgi ctrl: 93.8*; PostGolgi yeast: 103.2*

What do the screens show for `c1ccc2cc(CSCc3nc4ccccc4[nH]3)ccc2c1`?
BB579 growth dn: -57.7; Yeast lifespan up: -0.8

Results for CC12CN3CC(C)(CN(C1)C3c1cc(Br)ccc1O)C2=O (centres undefined) ?
BB579 growth dn: -20.2; Yeast lifespan up: 8.6; PostGolgi ctrl: 1.9; PostGolgi yeast: 20.7

What do the screens show for `Cc1cc(C)n(C(=O)c2ccc(C)c(S(=O)(=O)N3CCCC3)c2)n1`?
BB579 growth dn: -32.2; Yeast lifespan up: 1.0; PostGolgi ctrl: 31.9*; PostGolgi yeast: -5.6

What do the screens show for `Cc1ccc(O)c(-c2cc(-c3cccc(F)c3)n[nH]2)c1`?
BB579 growth dn: 99.1*; Yeast lifespan up: -12.8; PostGolgi ctrl: 70.5*; PostGolgi yeast: 11.7

How did COc1ccc(N(CC(=O)NCc2cccs2)S(=O)(=O)c2cccnc2)cc1 do in these assays?
BB579 growth dn: 8.5; Yeast lifespan up: -8.2; PostGolgi ctrl: 30.1*; PostGolgi yeast: -7.3

How did O=C1/C(=C/c2ccc([N+](=O)[O-])cc2)C=C(c2ccccc2)N1c1ccccc1 do in these assays?
BB579 growth dn: -35.4; Yeast lifespan up: -13.0; PostGolgi ctrl: 4.0; PostGolgi yeast: -3.1

Results for Cc1cc(C)c2c(n1)sc1c(=O)n(Cc3ccccc3Cl)nnc12 ?
BB579 growth dn: -33.4; Yeast lifespan up: -7.3; PostGolgi ctrl: 39.9*; PostGolgi yeast: 4.2

Results for COc1ccc(-c2nnc(Sc3nc4ccccc4o3)c3ccccc23)cc1 ?
BB579 growth dn: -30.4; Yeast lifespan up: -3.4; PostGolgi ctrl: 46.3*; PostGolgi yeast: -1.9

How did O=C(c1ccccc1)c1ccc(N2CCCC2)cc1 do in these assays?
BB579 growth dn: -28.0; Yeast lifespan up: -19.2; PostGolgi ctrl: 7.7; PostGolgi yeast: -2.3

What do the screens show for `CCN(CC(=O)Nc1ccc2c(c1)OCO2)Cc1nc2ccccc2c(=O)[nH]1`?
BB579 growth dn: -21.7; Yeast lifespan up: -8.1; PostGolgi ctrl: 31.4*; PostGolgi yeast: -7.6

From PubChem
